Assay results: ChEMBL document CHEMBL1146219, “Synthesis and evaluation of novel radioiodinated benzamides for malignant melanoma” (J Med Chem, 2007)
One block for each compound: values may come before it.

How the values were obtained:
[1] = Displacement of [3H]DTG from sigma 2 receptor in guinea pig brain membrane; type: cell membranes, Cavia porcellus
Summary of the method: (§1)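 Guinea pig brain membranes, incubated in duplicate for 2 h at 25 °C in Tris-HCl pH 8.0. Benzamide 10⁻¹⁰ to […] against 2 nM [³H]-(+)-pentazocine (σ₁) or 2 nM [³H]DTG plus 100 nM (+)-pentazocine (σ₂). Nonspecific binding defined with 1 µM haloperidol. GF/B filtration, bound activity by β-scintillation counting, giving IC50 then Ki. Full curves run only where 10⁻⁵ M inhibited >90%.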

[2] = biological target: Sigma non-opioid intracellular receptor 1 (Cavia porcellus, UniProt Q60492); experiment: Displacement of [3H](+)-pentazocine from sigma 1 receptor in guinea pig brain membrane; type: cell membranes; summary of the method: as §1
Sequence of Sigma non-opioid intracellular receptor 1 (Q60492 whole entry): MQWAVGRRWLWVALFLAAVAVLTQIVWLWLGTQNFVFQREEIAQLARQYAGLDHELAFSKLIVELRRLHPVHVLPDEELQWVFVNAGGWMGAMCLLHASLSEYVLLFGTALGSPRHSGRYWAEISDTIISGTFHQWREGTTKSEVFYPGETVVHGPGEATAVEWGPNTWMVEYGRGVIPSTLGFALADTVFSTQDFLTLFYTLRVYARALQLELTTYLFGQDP

[3] = Lipophilicity, log P at pH 7.5; type: physicochemical; details: buffer
[4] = tested on: Blood; experiment: Biodistribution in blood of B16F0 tumor bearing C57BL/6J mouse at 0.37-0.74 MBq, iv after 1 hr; type: ADME, organism-based; details: in vivo
Summary of the method: (§2)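 Female C57BL/6J mice (15-18 g) were given B16F0 cells subcutaneously in the left flank (0.1 mL of 3 × 10⁶ viable cells/mL in Ca²⁺/Mg²⁺-free PBS) at 6-7 weeks and used after ten days. [¹²³I]benzamide (0.37-0.74 MBq, 100 µL, saline) was injected via the tail vein. Groups of n = 5 were killed by CO₂ and cervical dislocation. Organs were weighed and γ-counted, and the carcass was counted too.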

[5] = tested on: Lung; experiment: Biodistribution in lung of B16F0 tumor bearing C57BL/6J mouse at 0.37-0.74 MBq, iv after 1 hr; type: ADME, organism-based; details: in vivo; summary of the method: as §2
[6] = tested on: Brain; experiment: Biodistribution in brain of B16F0 tumor bearing C57BL/6J mouse at 0.37-0.74 MBq, iv after 6 hrs; type: ADME, organism-based; details: in vivo; summary of the method: as §2
[7] = tested on: Heart; experiment: Biodistribution in heart of B16F0 tumor bearing C57BL/6J mouse at 0.37-0.74 MBq, iv after 1 hr; type: ADME, organism-based; details: in vivo; summary of the method: as §2
[8] = tested on: Heart; experiment: Biodistribution in heart of B16F0 tumor bearing C57BL/6J mouse at 0.37-0.74 MBq, iv after 24 hrs; type: ADME, organism-based; details: in vivo; summary of the method: as §2
[9] = tested on: Kidney; experiment: Biodistribution in kidney of B16F0 tumor bearing C57BL/6J mouse at 0.37-0.74 MBq, iv after 1 hr; type: ADME, organism-based; details: in vivo; summary of the method: as §2
[10] = tested on: Blood; experiment: Biodistribution in blood of B16F0 tumor bearing C57BL/6J mouse at 0.37-0.74 MBq, iv after 6 hrs; type: ADME, organism-based; details: in vivo; summary of the method: as §2
[11] = tested on: Heart; experiment: Biodistribution in heart of B16F0 tumor bearing C57BL/6J mouse at 0.37-0.74 MBq, iv after 6 hrs; type: ADME, organism-based; details: in vivo; summary of the method: as §2
[12] = tested on: Brain; experiment: Biodistribution in brain of B16F0 tumor bearing C57BL/6J mouse at 0.37-0.74 MBq, iv after 1 hr; type: ADME, organism-based; details: in vivo; summary of the method: as §2
[13] = tested on: Kidney; experiment: Biodistribution in kidney of B16F0 tumor bearing C57BL/6J mouse at 0.37-0.74 MBq, iv after 24 hrs; type: ADME, organism-based; details: in vivo; summary of the method: as §2
[14] = tested on: Liver; experiment: Biodistribution in liver of B16F0 tumor bearing C57BL/6J mouse at 0.37-0.74 MBq, iv after 1 hr; type: ADME, organism-based; details: in vivo; summary of the method: as §2
[15] = tested on: Lung; experiment: Biodistribution in lung of B16F0 tumor bearing C57BL/6J mouse at 0.37-0.74 MBq, iv after 6 hrs; type: ADME, organism-based; details: in vivo; summary of the method: as §2
[16] = tested on: Liver; experiment: Biodistribution in liver of B16F0 tumor bearing C57BL/6J mouse at 0.37-0.74 MBq, iv after 6 hrs; type: ADME, organism-based; details: in vivo; summary of the method: as §2
[17] = tested on: Blood; experiment: Biodistribution in blood of B16F0 tumor bearing C57BL/6J mouse at 0.37-0.74 MBq, iv after 24 hrs; type: ADME, organism-based; details: in vivo; summary of the method: as §2
[18] = Biodistribution in melanoma of B16F0 tumor bearing C57BL/6J mouse at 0.37-0.74 MBq, iv after 1 hr; type: ADME, organism-based, B16-F0; details: in vivo; summary of the method: as §2
[19] = tested on: Lung; experiment: Biodistribution in lung of B16F0 tumor bearing C57BL/6J mouse at 0.37-0.74 MBq, iv after 24 hrs; type: ADME, organism-based; details: in vivo; summary of the method: as §2
[20] = tested on: Brain; experiment: Biodistribution in brain of B16F0 tumor bearing C57BL/6J mouse at 0.37-0.74 MBq, iv after 24 hrs; type: ADME, organism-based; details: in vivo; summary of the method: as §2
[21] = tested on: Kidney; experiment: Biodistribution in kidney of B16F0 tumor bearing C57BL/6J mouse at 0.37-0.74 MBq, iv after 6 hrs; type: ADME, organism-based; details: in vivo; summary of the method: as §2
[22] = Biodistribution in melanoma of B16F0 tumor bearing C57BL/6J mouse at 0.37-0.74 MBq, iv after 6 hrs; type: ADME, organism-based, B16-F0; details: in vivo
Summary of the method: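 Female C57BL/6J mice (15-18 g) carrying s.c. B16F0 flank tumors (0.1 mL of 3 × 10⁶ viable cells per mL in Ca²⁺/Mg²⁺-free PBS, inoculated at 6-7 weeks, used 10 days later). [¹²³I]tracer 0.37-0.74 MBq in saline, 100 µL, tail-vein i.v. Groups of n = 5 killed at 1-72 h. Organs weighed and γ-counted, carcass activity also counted, values as %ID/g.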

[23] = tested on: Liver; experiment: Biodistribution in liver of B16F0 tumor bearing C57BL/6J mouse at 0.37-0.74 MBq, iv after 24 hrs; type: ADME, organism-based; details: in vivo; summary of the method: as §2
[24] = Biodistribution in melanoma of B16F0 tumor bearing C57BL/6J mouse at 0.37-0.74 MBq, iv after 24 hrs; type: ADME, organism-based, B16-F0; details: in vivo; summary of the method: as §2

Ki [1]: > 100 µM
Ki [2]: 0.65 µM
logD [3]: 1.95
Structure (SMILES): CCN(CC)CCNC(=O)c1cc(I)c(NS(=O)(=O)c2ccc(C)cc2)cc1OC

Ki [1]: 1 µM
Ki [2]: 1.3 µM
logD [3]: 2.46
Structure (SMILES): CCCN(CCC)CCCCNC(=O)c1ccc(I)cc1

Drug uptake [4]: 1.3 % ID/g
Drug uptake [5]: 1.5 % ID/g
Drug uptake [6]: 0.03 % ID/g
Drug uptake [7]: 0.84 % ID/g
Drug uptake [8]: 0.07 % ID/g
Drug uptake [9]: 5.7 % ID/g
Drug uptake [10]: 0.68 % ID/g
Drug uptake [11]: 0.3 % ID/g
Drug uptake [12]: 0.07 % ID/g
Drug uptake [13]: 0.06 % ID/g
Drug uptake [14]: 9.5 % ID/g
Drug uptake [15]: 0.5 % ID/g
Drug uptake [16]: 1.5 % ID/g
Drug uptake [17]: 0.02 % ID/g
Drug uptake [18]: 5.5 % ID/g
Drug uptake [19]: 0.06 % ID/g
Drug uptake [20]: 0.07 % ID/g
Drug uptake [21]: 0.69 % ID/g
Drug uptake [22]: 6 % ID/g
Drug uptake [23]: 0.42 % ID/g
Drug uptake [24]: 3.7 % ID/g
Structure (SMILES): COc1cc(NC(C)=O)c([123I])cc1C(=O)NCCCCN(C)C(C)C

Ki [1]: 45 µM
Ki [2]: 0.8 µM
logD [3]: 0.82
Structure (SMILES): CCN(CC)CCNC(=O)c1cc(I)c(NS(C)(=O)=O)cc1OC
